ChEMBL document CHEMBL1159127 (Bioorg Med Chem, 2010)
≈ marks a conversion by molar mass, not a printed value.

Assays:
[1] = Aqueous solubility in phosphate buffer at pH 7.4; assay type: physicochemical
Method in brief: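 Thermodynamic solubility by the Avdeef–Testa approach. About 1 mg of ground compound went into 1.0 mL of 1/15 M phosphate buffer (pH 7.4) […], shaken 48 h at 25 °C, then filtered (0.22 µm). Filtrate was diluted in DMF and quantified by reversed-phase HPLC-UV (263–288 nm) against a calibration curve.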

[2] = target: T1, Aryl hydrocarbon receptor (Homo sapiens, UniProt P35869); test: Agonist activity at aryl hydrocarbon receptor in human MCF7 cells after 24 hrs CYP1A1-dependent EROD assay; assay type: functional, cell-based
T1 sequence (P35869 whole entry): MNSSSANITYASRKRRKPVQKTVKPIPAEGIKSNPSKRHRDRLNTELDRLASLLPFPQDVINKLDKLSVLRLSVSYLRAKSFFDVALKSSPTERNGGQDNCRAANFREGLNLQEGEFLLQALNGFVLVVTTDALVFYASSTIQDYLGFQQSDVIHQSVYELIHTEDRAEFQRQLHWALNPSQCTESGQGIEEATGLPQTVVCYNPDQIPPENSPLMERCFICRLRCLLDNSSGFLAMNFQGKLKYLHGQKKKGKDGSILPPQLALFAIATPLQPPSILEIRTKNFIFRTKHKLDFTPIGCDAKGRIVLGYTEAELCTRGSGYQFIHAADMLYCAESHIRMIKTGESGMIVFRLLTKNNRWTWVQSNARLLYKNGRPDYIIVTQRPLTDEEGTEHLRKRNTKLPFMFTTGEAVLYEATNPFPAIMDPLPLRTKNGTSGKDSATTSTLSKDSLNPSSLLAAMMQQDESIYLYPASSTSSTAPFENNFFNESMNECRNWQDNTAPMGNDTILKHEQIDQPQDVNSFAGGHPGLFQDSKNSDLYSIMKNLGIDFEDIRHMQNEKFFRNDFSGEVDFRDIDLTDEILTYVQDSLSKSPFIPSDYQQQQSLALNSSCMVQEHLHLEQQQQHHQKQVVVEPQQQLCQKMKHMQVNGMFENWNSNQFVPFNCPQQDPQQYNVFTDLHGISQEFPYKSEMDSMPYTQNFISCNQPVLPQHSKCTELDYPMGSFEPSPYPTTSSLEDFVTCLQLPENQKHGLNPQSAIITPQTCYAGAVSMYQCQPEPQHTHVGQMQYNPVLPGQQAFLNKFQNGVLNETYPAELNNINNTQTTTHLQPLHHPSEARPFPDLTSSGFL
Method in brief: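 MCF-7 cells in high-glucose D-MEM with 10% FBS, plated at 5×10^5 cells/mL, settled 4.5 h at 37 °C, then exposed to compound (3% DMSO in added portion) for 24 h. Washed cells were given ethoxyresorufin, dicoumarol and NADPH in PBS for 150 min at 37 °C. Triplicate; EC50 derived.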

[3] = Thermodynamic aqueous solubility in equal volume of ethyl alcohol and 1/15M phosphate buffer at pH 7.4; assay type: physicochemical; settings: 1:1 (v/v) ethyl alcohol / 1/15 M phosphate buffer
Method in brief: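 About 1 mg solid ground in agate mortar, suspended in 1.0 mL of a 1:1 mix of 1/15 M phosphate buffer (pH 7.4) and EtOH, shaken 48 h at 25 °C. Filtered (0.22 µm), filtrate diluted in DMF, quantified by reversed-phase C18 HPLC with UV at 263–288 nm against a calibration curve, corrected for dilution.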

MCF7 = test: Toxicity in human MCF7 cells assessed as effect on cell viability after 24 hrs; assay type: cell-based; settings: mcf7, 24 h
Method in brief: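 Same MCF-7 plating and 24 h compound exposure as the EROD assay. Medium was then removed, cells were detached with 0.25% trypsin/EDTA and counted.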

[4] = phosphate buffer, read-out: solubility

| Compound | solubility [1, 4] | solubility ([1]; buffer) | EC50 [2] | solubility thermodynamic [3] | Activity (MCF7) |
| --- | --- | --- | --- | --- | --- |
| O=C(NC[C@H](NS(=O)(=O)c1ccccc1)C(=O)O)c1ccc(N2CCC(NC3=NCCCN3)CC2)cc1 | < 0.1 µg/mL | – | – | – | – |
| O=C(NC[C@H](NS(=O)(=O)c1ccccc1)C(=O)O)c1ccc(N2CCC(NC3=NCCCN3)CC2)c(F)c1 | – | 0.6 µg/mL (≈ 1.1 µM) | – | – | – |
| O=C(NC[C@H](NS(=O)(=O)c1ccccc1)C(=O)O)c1ccc(N2CCC[C@H](N=C3NCCCN3)C2)cc1 | – | 3.5 µg/mL (≈ 6.62 µM) | – | – | – |
| Cc1cccc(C)c1-c1cc(=O)c2c(ccc3ccccc32)o1 | – | – | > 10000 nM | 1270 µg/mL (≈ 4230 µM) | Non-toxic |
| O=c1cc(-c2ccccc2F)oc2ccc3ccccc3c12 | – | – | 330 nM | 153 µg/mL (≈ 527 µM) | Non-toxic |
| COc1ccccc1-c1cc(=O)c2c(ccc3ccccc32)o1 | – | – | 270 nM | 45.8 µg/mL (≈ 151 µM) | Non-toxic |
| O=c1cc(-c2ccccn2)oc2ccc3ccccc3c12 | – | – | 450 nM | 299 µg/mL (≈ 1090 µM) | Non-toxic |
| O=c1cc(-c2c(F)cccc2F)oc2ccc3ccccc3c12 | – | – | 200 nM | 248 µg/mL (≈ 804 µM) | Non-toxic |
| Cc1ccccc1-c1cc(=O)c2c(ccc3ccccc32)o1 | – | – | > 10000 nM | 262 µg/mL (≈ 915 µM) | Non-toxic |
| O=c1cc(-c2ccccc2)oc2ccc3ccccc3c12 [BETA-NAPHTHOFLAVONE] | < 0.15 µg/mL | – | – | 84.6 µg/mL (≈ 311 µM) | Non-toxic |
